Consider 1 compound from ChEMBL document CHEMBL4610063, “Mangiferin: A promising natural xanthone from Mangifera indica for the control of acyclovir - resistant herpes simplex virus 1 infection” (Bioorg Med Chem, 2020).

SMILES strings stand for the structures. ≈ marks a conversion by molar mass, not a printed value. Calls of active or inactive are those of the source. No cut-off for these calls is given here.

Data set [1] in a line: Cytotoxicity against African green monkey Vero cells assessed as reduction in cell viability incubated for 72 hrs by MTT assay. Type of data set: cell-based. The following applies: chlorocebus sabaeus. The method in brief: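 Vero cells exposed to mangiferin 31.25–500 μg/mL for 72 h at 37 °C, 5% CO2. Viability read by MTT as At/Ac × 100 versus untreated cells; CC50 from linear regression.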

Data set [2] concerns Human alphaherpesvirus 1. Description: Antiviral activity against ACV-resistant Herpes simplex virus 1 AR-29 infected in African green monkey Vero cells assessed as inhibition of viral infection at 12.5 ug/ml measured after 72 hrs by crystal violet staining based plaque reduction assay relative to control. It counts as functional. The following applies: Human alphaherpesvirus 1, AR-29, Vero. The method in brief:
(§1)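 Plaque reduction in Vero cells. Mangiferin at 3.12, 6.25, 12.5 or 25 μg/mL is added at infection (0 h) with HSV-1 (10^5 PFU/mL). Agarose overlay with 25 mM MgCl2, 72 h at 37 °C/5% CO2, 20% formaldehyde fix, 0.5% crystal violet stain. %VI is taken against virus control. IC50 comes from linear regression of inhibition curves. Triplicate independent experiments.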

Data set [3] deals with Human alphaherpesvirus 1. Description: Antiviral activity against ACV-sensitive Herpes simplex virus 1 KOS infected in African green monkey Vero cells assessed as inhibition of viral infection at 6.25 ug/ml measured after 72 hrs by crystal violet staining based plaque reduction assay relative to control. Type of data set: functional. To be noted: Human alphaherpesvirus 1, strain KOS. A digest of the protocol:
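Vero monolayers infected with HSV-1 KOS (10^5 PFU/mL) with mangiferin (3.12, 6.25, 12.5, 25 μg/mL) added at infection (0 h). Overlay of nutrient agarose with 25 mM MgCl2; plaques counted after 72 h at 37 °C, 5% CO2, fixed in 20% formaldehyde/PBS and stained with 0.5% crystal violet. %VI versus virus control; triplicate experiments.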

In data set [4] the test system is Human alphaherpesvirus 1. The data set is described as follows: Antiviral activity against ACV-sensitive Herpes simplex virus 1 KOS infected in African green monkey Vero cells assessed as inhibition of viral infection at 12.5 ug/ml measured after 72 hrs by crystal violet staining based plaque reduction assay relative to control. The following applies: Human alphaherpesvirus 1, strain KOS. It counts as functional. The method in brief: as §1

Data set [5] relates to Human alphaherpesvirus 1. Description: Antiviral activity against ACV-sensitive Herpes simplex virus 1 KOS infected in African green monkey Vero cells assessed as inhibition of viral infection at 25 ug/ml measured after 72 hrs by crystal violet staining based plaque reduction assay relative to control. Type of data set: functional. The following applies: Human alphaherpesvirus 1, strain KOS. A digest of the protocol:
as §1

The test system of data set [6] is Human alphaherpesvirus 1. Description: Antiviral activity against ACV-sensitive Herpes simplex virus 1 KOS infected in African green monkey Vero cells assessed as inhibition of viral infection measured after 72 hrs by crystal violet staining based plaque reduction assay. Type of data set: functional, organism-based. To be noted: Human alphaherpesvirus 1, strain KOS. A digest of the protocol: as §1

Data set [7] can be described thus: Selectivity index, ratio of CC50 for African green monkey Vero cells to IC50 for Herpes simplex virus 1 AR-29 infected in African green monkey Vero cells. It counts as toxicity. The following applies: read-out: Ratio CC50/IC50. The method in brief: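 SI = CC50 (Vero, MTT, 72 h) / IC50 from plaque reduction with mangiferin added at infection (0 h) against HSV-1 AR-29 or KOS; IC50 by linear regression of viral inhibition curves.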

The subject of data set [8] is Human alphaherpesvirus 1. Description: Antiviral activity against ACV-resistant Herpes simplex virus 1 AR-29 infected in female Balb/c mouse assessed as reduction in skin lesion at 0.7% w/w applied topically 5 times a day at 3 hrs interval for 10 days. It counts as functional, organism-based. A digest of the protocol: (§2)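 Balb/c mice, 5 weeks old, six per group. Right mid-flank depilated under i.p. anaesthesia, needle-scarified 24 h later and inoculated with 70 μL HSV-1 AR-29 (10^5 PFU/mL). Topical 0.7% w/w O/W emulsion or ACV cream (50 mg/g) starts 4 h post-infection, 5 times daily for 10 days. Lesions are scored daily.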

Data set [9] relates to Human alphaherpesvirus 1. Description: Virucidal activity against ACV-resistant Herpes simplex virus 1 AR-29 infected in African green monkey Vero cells assessed as inhibition of viral inhibition at 3.12 to 25 ug/mL measured after 1 hr by plaque reduction assay. It counts as functional, organism-based. A digest of the protocol:
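HSV-1 AR-29 suspension is incubated with mangiferin (3.12–25 μg/mL) for 1 h at 37 °C, then titrated by plaque reduction on Vero cells. Agarose/MgCl2 overlay, 72 h, crystal violet stain. %VI is taken against virus control. Triplicate independent experiments.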

Data set [10] has as its system Human alphaherpesvirus 1. Description: Antiviral activity against ACV-sensitive Herpes simplex virus 1 KOS infected in African green monkey Vero cells assessed as inhibition of viral adsorption at 25 ug/mL preincubated for 30 mins and measured after 1 hr by plaque reduction assay. To be noted: strain KOS. Type of data set: functional, organism-based. The method in brief:
(§3)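 Vero cells pre-chilled 30 min at 4 °C, then given mangiferin (3.12–25 μg/mL) together with HSV-1 KOS (10^5 PFU/mL); 1 h adsorption at 4 °C, then plaque reduction: agarose/DMEM overlay with 25 mM MgCl2, 72 h at 37 °C, formaldehyde fixation, crystal violet stain. %VI = 1 − PFU treated/PFU virus control; triplicate independent experiments.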

For data set [11], the system named is Human alphaherpesvirus 1. Description: Antiviral activity against ACV-sensitive Herpes simplex virus 1 KOS infected in African green monkey Vero cells assessed as inhibition of viral adsorption at 3.12 ug/mL preincubated for 30 mins and measured after 1 hr by plaque reduction assay relative to control. It counts as functional. The following applies: Human alphaherpesvirus 1, strain KOS. The method in brief:
as §3

Data set [12] concerns Human alphaherpesvirus 1. Description: Antiviral activity against ACV-sensitive Herpes simplex virus 1 KOS infected in male Balb/c mouse assessed as reduction in ulcerated lesion at 0.7% w/w applied topically 5 times a day at 3 hrs interval for 10 days measured on day 5 post infection. It counts as functional, organism-based. The following applies: strain KOS. A digest of the protocol: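 Balb/c mice (5 weeks, 22–27 g; six per group, sexes tested separately) had the right mid-flank depilated under i.p. anaesthesia and needle-scarified 24 h later. They were inoculated with 70 μL HSV-1 KOS (10^5 PFU/mL). From 4 h post-infection, O/W emulsion with 0.7% w/w mangiferin or ACV cream (50 mg/g) was applied topically 5 times daily for 10 days. Lesions were scored daily.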

For data set [13], the system named is Human alphaherpesvirus 1. Description: Antiviral activity against ACV-resistant Herpes simplex virus 1 AR-29 infected in male Balb/c mouse assessed as reduction in ulcerated lesion at 0.7% w/w applied topically 5 times a day at 3 hrs interval for 10 days measured on day 5 post infection. Type of data set: functional, organism-based. The method in brief:
as §2

Data set [14] relates to Human alphaherpesvirus 1. Description: Antiviral activity against ACV-resistant Herpes simplex virus 1 AR-29 infected in male Balb/c mouse assessed as reduction in ulcerated lesion at 0.7% w/w applied topically 5 times a day at 3 hrs interval for 10 days measured on day 7 post infection. Type of data set: functional, organism-based. The method in brief:
as §2

The test system of data set [15] is Human alphaherpesvirus 1. Description: Antiviral activity against ACV-resistant Herpes simplex virus 1 AR-29 infected in female Balb/c mouse assessed as change in dermis thickness at 0.7% w/w applied topically 5 times a day at 3 hrs interval for 10 days measured on day 10 post infection by H and E staining based histological analysis. It counts as functional, organism-based.

Data set [16] relates to Human alphaherpesvirus 1. Description: Antiviral activity against ACV-resistant Herpes simplex virus 1 AR-29 infected in female Balb/c mouse assessed as change in epidermis thickness at 0.7% w/w applied topically 5 times a day at 3 hrs interval for 10 days measured on day 10 post infection by H and E staining based histological analysis. It counts as functional, organism-based.

Data set [17] relates to Human alphaherpesvirus 1. The data set is described as follows: Antiviral activity against ACV-sensitive Herpes simplex virus 1 KOS infected in female Balb/c mouse assessed as change in dermis thickness at 0.7% w/w applied topically 5 times a day at 3 hrs interval for 10 days measured on day 10 post infection by H and E staining based histological analysis. To be noted: strain KOS.

Turning to `O=c1c2cc(O)c(O)cc2oc2cc(O)c([C@@H]3O[C@H](CO)[C@@H](O)[C@H](O)[C@H]3O)c(O)c12` [MANGIFERIN], in data set [1], the 50% cytotoxic concentration (CC50) at 72 h is above 500 µg/mL. The inhibition at 12.5 µg/mL in the data set on Human alphaherpesvirus 1 [2] and with Human alphaherpesvirus 1 [4] was 100% each time. Moreover, the inhibition at 6.25 µg/mL in the data set with Human alphaherpesvirus 1 [3] worked out at 93.9%. For the same compound, in the data set on Human alphaherpesvirus 1 [5], the inhibition at 25 µg/mL stood at 100%. In addition, the IC50 in the data set on Human alphaherpesvirus 1 [6] was found to be 3.5 µg/mL (≈ 8.29 µM). For the same compound, the selectivity ratio in data set [7] was above 172. Further, the result with Human alphaherpesvirus 1 [8], with Human alphaherpesvirus 1 [13] and in the data set with Human alphaherpesvirus 1 [14] was Active. For the same compound, the inhibition result in the data set on Human alphaherpesvirus 1 [9] and in the data set on Human alphaherpesvirus 1 [10] was “Active” in each case. Besides, the inhibition at 3.12 µg/mL with Human alphaherpesvirus 1 [11] is 29.2%. Besides, the outcome with Human alphaherpesvirus 1 [12], with Human alphaherpesvirus 1 [15], in the data set with Human alphaherpesvirus 1 [16] and with Human alphaherpesvirus 1 [17] was inactive.
